Active and inactive are the calls of the source.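 How the source made its calls: active means inhibition above 50% of the malaria lysate aminopeptidase activity; inactive means inhibition of 50% or less.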

Sequence of Aspartyl aminopeptidase (Plasmodium falciparum (isolate 3D7)) (Q8I2J3 whole entry, looked up): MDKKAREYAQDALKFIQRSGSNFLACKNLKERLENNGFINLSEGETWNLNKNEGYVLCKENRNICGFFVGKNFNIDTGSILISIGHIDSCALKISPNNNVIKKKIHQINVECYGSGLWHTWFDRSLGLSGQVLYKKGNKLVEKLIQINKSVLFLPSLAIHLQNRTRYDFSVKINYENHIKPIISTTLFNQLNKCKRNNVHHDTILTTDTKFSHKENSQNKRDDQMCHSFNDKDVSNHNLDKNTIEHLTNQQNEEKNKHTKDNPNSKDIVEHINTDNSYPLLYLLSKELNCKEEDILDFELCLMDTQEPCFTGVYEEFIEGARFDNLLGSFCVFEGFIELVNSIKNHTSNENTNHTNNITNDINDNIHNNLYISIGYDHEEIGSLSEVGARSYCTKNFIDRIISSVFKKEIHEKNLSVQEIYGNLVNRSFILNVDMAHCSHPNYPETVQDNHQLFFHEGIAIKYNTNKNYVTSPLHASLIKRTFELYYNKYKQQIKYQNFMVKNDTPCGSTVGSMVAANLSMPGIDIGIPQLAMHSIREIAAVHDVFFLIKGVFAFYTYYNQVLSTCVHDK

The test concerns the target Aspartyl aminopeptidase (Plasmodium falciparum (isolate 3D7)) (UniProt Q8I2J3). The test can be described thus: inhibitors of M18 aminopeptidase activity, malaria lysate – cell lysate, fluorescence, malaria cell lysate, powder samples, late-stage follow-up (AID 492975). Particulars: P. falciparum lysate, H-Glu-NHMec fluorogenic substrate; at 5 µM; active compounds read high. Put shortly: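 Test system: P. falciparum malaria cell lysate; Input: malaria cell lysate at 10 µg/mL final; Buffer or medium: 25 mM Tris-HCl buffer, pH 7.5; Also added: fluorogenic substrate H-Glu-NHMec at 50 µM final; Times: 10 min pre-incubation, 30 min reading; Measured by: fluorescence 370/460 nm, 1-min intervals; Control set: no-compound and no-lysate control wells.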
Consider `Cc1ccc([N+](=O)[O-])cc1-c1[nH]c(-c2ccc(O)c(O)c2)nc1-c1ccccc1`, for which the inhibition (commonly how much of the control response was suppressed) is 92%.
For `Cc1cc(=O)[nH]c(SCC(=O)c2ccc(O)c(O)c2)n1`, the inhibition is 61%.
With `CCOC(=O)C1=C(CS(=O)(=O)c2ccc(F)cc2)NC(=O)NC1c1ccc(O)c(O)c1` (stereo not given) the figure was 90%; with `O=C(O)c1ccc(O)c(O)c1`, 94%; with `O=c1c(O)c(-c2ccc(O)c(O)c2)oc2cc(O)cc(O)c12`, 80%.
In the case of `CN1CCc2cccc3c2[C@@H]1Cc1ccc(O)c(O)c1-3`, the inhibition was 84%.
`O=C(CSc1ncn[nH]1)OCN1C(=O)c2ccccc2C1=O`: the inhibition was 49% (inactive).
Consider `O=c1c2c([N+](=O)[O-])cc([N+](=O)[O-])cc2sn1Cc1ccccc1`, for which the inhibition was 94%.
The value for `COc1cccc2c(SCC(=O)N/N=C/c3ccc(O)c(O)c3)cc(C)nc12` was 80%; that for `Oc1ccc(-c2csc(-c3ccccc3)n2)cc1O` was 94%.
The value for `O=C(NC(=S)Nn1cnnc1)c1ccccc1Br` was 14% (inactive).
`O=C(O)CSc1ncn[nH]1`: the inhibition is 66%.
The value for `Cc1nc2ccccn2c1C(=O)NNC(=O)Nc1ccccc1` was 53%; that for `Oc1ccc(-c2csc(-c3cccnc3)n2)cc1O` was 99%.
The value for `O=C(Nn1cnnc1)c1ccccc1-c1ccccc1` was 10% (inactive); that for `Cc1ccc(Cl)cc1NC(=S)Nn1cnnc1` was 16% (inactive); that for `Oc1ccc(/C=C/c2cc(O)cc(O)c2)cc1` was 66%.
The value for `O=C(CSc1nn(-c2ccccc2)c(=S)s1)Nn1cnnc1` was 9% (inactive).
Take `CC1=NNC(=O)/C1=C\c1cn(-c2ccccc2)nc1-c1ccc(F)cc1`: the inhibition is 68%.
With `Oc1cc(O)c2c(c1)O[C@H](c1ccc(O)c(O)c1)[C@H](O)C2` the figure was 89%; with `O=C(CSc1ncn[nH]1)Nc1nc(-c2ccccc2)ns1`, 12% (inactive).
Take `NCCc1ccc(O)c(O)c1`: the inhibition is 70%.
As to `Cc1c(Cl)cccc1NC(=O)Nn1cnnc1`, the inhibition was 10% (inactive).
For `Cc1ccc(NC(=S)Nn2cnnc2)c(C)c1`, the inhibition is 7% (inactive).
The value for `O=C(Nc1ccc(Br)cc1Cl)Nn1cnnc1` was 28% (inactive); that for `COc1cc(Br)cc(/C=N/c2ncn[nH]2)c1O` was 0% (inactive); that for `O=C(CNC(=O)c1ccccc1)NCCc1ccc(O)c(O)c1` was 94%.
Turning to `COC(=O)CN(n1cnnc1)S(=O)(=O)c1ccccc1`, the inhibition was 0% (inactive).
Consider `COc1ccc(C(=O)n2cnnc2N)cc1`, for which the inhibition was 12% (inactive).
With `Br/C(C=Nn1cnnc1)=C\c1ccccc1` the figure was 14% (inactive).
Take `O=C(CSc1nc2ccccc2c(=O)[nH]1)c1ccc(O)c(O)c1`: the inhibition was 79%.
For `COc1cccc(-c2cc(C(=O)Nn3cnnc3)c3ccccc3n2)c1`, the inhibition was 0% (inactive).
The value for `Oc1ccc(-c2cn3ccccc3n2)cc1O` was 94%.
The value for `Cc1cccc(NC(=S)Nn2cnnc2)c1C` was 12% (inactive); that for `Cc1cc(C)cc(C(=O)n2cnnc2N)c1` was 11% (inactive).
On to `CC(C)n1c(SCC(=O)Nc2nncs2)nnc1-c1ccco1`, for which the inhibition was 11% (inactive).
On to `O=C(Nc1cccc(Cl)c1Cl)Nn1cnnc1`, for which the inhibition was 26% (inactive).
On to `Cc1nc(-c2ccc(O)c(O)c2)cs1`, for which the inhibition is 95%.
Turning to `O=C(Nn1cnnc1)c1csc2ccccc12`, the inhibition was 5% (inactive).
As for `CC1(C)CC2(CC(c3ccccc3F)c3ccc(O)c(O)c3O2)NC(=S)N1` (stereo not given), the inhibition was 89%.
The value for `CC1(C)CC(=O)c2c(oc3cc(O)c(O)cc23)C1` was 85%; that for `O=C(Nc1ccc(Cl)c(Cl)c1)Nn1cnnc1` was 84%; that for `COc1ccc2nc(C)cc(SCC(=O)N/N=C/c3ccc(O)c(O)c3)c2c1` was 83%.
`O=[N+]([O-])c1cc([N+](=O)[O-])c2cccnc2c1Oc1ccccc1O`: the inhibition is 85%.
On to `Cc1cc(C)n2c(=S)[nH]nc2n1`, for which the inhibition is 74%.
Turning to `OC(Cn1cnnc1)c1ccccc1` (stereo not given), the inhibition was 12% (inactive).
With `O=c1[nH]c(CSc2ncn[nH]2)nc2ccccc12` the figure was 15% (inactive).
Turning to `CCc1ccccc1NC(=S)Nn1cnnc1`, the inhibition was 14% (inactive).
With `CCC(C)c1ccc(O)c(N)c1` (stereo not given) the figure was 95%.
For `O=S(=O)(Nn1cnnc1)c1ccccc1`, the inhibition was 2% (inactive).
The value for `COc1ccc(Cl)cc1NC(=O)Nn1cnnc1` was 21% (inactive); that for `Cc1ccc(-n2c(O)c(/C=N/n3cnnc3)c3ccccc3c2=O)cc1` was 12% (inactive).
With `COc1cc([N+](=O)[O-])ccc1NC(=O)Nn1cnnc1` the figure was 0% (inactive).
With `O=c1[nH]c(=S)[nH]c(O)c1/C=C1\C=c2ccccc2=N1`, the inhibition is 41% (inactive).
With `Nc1nncn1C(=O)CCCOc1ccc(Cl)cc1Cl` the figure was 3% (inactive); with `COC(=O)CN(n1cnnc1)S(=O)(=O)c1ccc(C)cc1`, 6% (inactive).
With `CCN(CC)S(=O)(=O)c1ccc(C(=O)Nn2cnnc2)cc1` the figure was 31% (inactive).
As to `S=C(Nc1cc(Cl)ccc1Cl)Nn1cnnc1`, the inhibition is 20% (inactive).
The value for `O=C(O)c1cn[nH]c1-n1cnnn1` was 7% (inactive).
In the case of `COc1ccc(NC(=O)NNC(=O)CCc2ccc(O)c(O)c2)cc1OC`, the inhibition was 86%.

For the origin of these results see PubChem BioAssay AID492975 (The Scripps Research Institute Molecular Screening Center, 2010).
